Article PMC6803818 (Future Medicinal Chemistry, 2019)
Entries after “also recorded” stand apart in the source; their conditions may differ. Read-outs that look alike come from different tables or passages of the source.

Columns and labels:
[1] = system: cancer cell lines with homozygous Y220C mutation; settings: cited from earlier work
[2] = biological target: p53-Y220C DBD (Homo sapiens, UniProt P04637, M133L/N239Y/N268D/V203A/Y220C); assay: Isothermal titration calorimetry; type: binding
[3] = system: NUGC-3 (Y220C) and NUGC-4 (wild-type p53); assay: Cell viability of gastric cancer cell lines, 72 h; type: cell-based, human; settings: NUGC-3 (Y220C) versus NUGC-4 (wild-type p53)
[4] = biological target: p53 wild type (Homo sapiens, UniProt P04637); assay: DSF with wild type p53 DBD; type: binding; settings: same conditions as in Table 1 (250 μM)
Summary of the method: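 Thermal shift of the p53 DNA-binding domain (8 μM) with 10× SYPRO Orange in 25 mM KPi (pH 7.2), 150 mM NaCl, 1 mM TCEP, at 5% (v/v) final DMSO. Test compound was present at 250 μM. ΔTm = Tm (protein + ligand) − Tm (protein alone).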

[5] = system: HUH-7 cells (homozygous p53-Y220C); assay: Cell viability, 72 h incubation; type: cell-based, human; settings: for p53-Y220C-dependent cell viability reduction: HUH-7 versus HUH-7 p53 KO
Summary of the method: (§1)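 HUH-7 (Y220C) cells and an isogenic CRISPR/Cas9 p53 knockout clone (HUH7-F1: codon-124 frameshift on one allele, deletion of residues 125–223 on the other) were exposed to 0.6–15 μM test compound for 72 h. Viability was read in quadruplicate and normalized to blank (=1) and no-cell (=0) controls. Data are mean ± SEM of triplicates, with a paired t-test comparing parental and knockout lines.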

[6] = Cell viability, 72 h incubation, isogenic knockout; type: cell-based, human; settings: human
Summary of the method: as §1

[7] = biological target: p53 Y220C DBD (94-312) (Homo sapiens, UniProt P04637, M133L/N239Y/N268D/V203A/Y220C); assay: Light scattering assay, aggregation kinetics at 37°C; type: biochemical; settings: for slowing of initial rate of Y220C aggregation relative to PK9318: 15 μM compound
[8] = biological target: stabilized p53-Y220C DBD (Homo sapiens, UniProt P04637, M133L/N239Y/N268D/V203A/Y220C); assay: Differential scanning fluorimetry; type: binding; settings: compound concentration 250 μM, 8-μM protein
Summary of the method: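 Thermal shift by DSF used 8 μM stabilized human p53 DBD (residues 94–312, M133L/V203A/N239Y/N268D plus Y220C) with 10× SYPRO Orange. Buffer was 25 mM KPi pH 7.2, 150 mM NaCl, 1 mM TCEP, with 5% (v/v) DMSO final. Test compound was at 250 μM. ΔTm = Tm(mutant + ligand) − Tm(mutant), averaged over replicate runs.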

[9] = system: HUH-7 p53 KO cells (HUH7-F1); assay: Cell viability, 72 h incubation, isogenic knockout; type: cell-based, human; settings: 0.6 to 15 μM, 72 h, HUH-7 p53 KO
Summary of the method: as §1

[10] = read-out: ITC KD, ¶ single measurement with ITC fit error, # mean of at least three independent measurements with SEM

In the case of `Cn1cc(-c2ccccc2)c(-n2cccc2)n1` [PK7088], the “effect in Y220C cancer cell lines” value [1] is given as “induced a mutant-specific increase in the amount of correctly folded protein and upregulation of p53 target genes p21 and NOXA”.
Compound `CCn1c2ccc(CNC)cc2c2ccc(-c3ccoc3)cc21` [PK9321] has a Kd [2, 10] of 5.6 ± 1.1 µM.
For `CCn1c2ccc(CNC)cc2c2ccc(-c3cscn3)cc21` [PK9323], the “preferential viability reduction in p53-Y220C cells” value (from here on “preferential viability reduction”) [3] was “preferential viability reduction in p53-Y220C cells” and the “stabilization of the wild type in DSF” value [4] was “neither the starting scaffold PK083 nor the second-generation carbazole PK9323 did show any stabilization of the wild type”.
With `CCn1c2ccc(CNC)cc2c2ccc(-c3cc(C)cs3)cc21` [PK9328] the “preferential viability reduction” value [3] was “preferential viability reduction in p53-Y220C cells”, the cell viability ([5]; 7.5 μM, 72 h, HUH-7) was “complete viability loss” and the “concentration inducing viability loss” value ([5]; 72 h, HUH-7) was at least 3.75 mM. The “p53-Y220C-dependent cell viability reduction” value ([5]; 72 h) was “p53-Y220C-dependent cell viability reduction was observed”, the “p53-Y220C-dependent cell viability reduction” value ([5]; 72 h, listed as PK3328) was “Y220C-mutant-specific viability reduction” and the Kd [2, 10] was 1.7 ± 0.2 µM. The viability at 72 h, 7.5 µM [6] was over 50% and the “slowing of initial rate of Y220C aggregation relative to PK9318” value [7] was “by a factor of two”.
For `CCn1c2ccc(CNC)cc2c2ccc(-c3ccco3)cc21` [PK9320], the “preferential viability reduction” value [3] was “preferential viability reduction in p53-Y220C cells”, the Kd [2, 10] was 4 µM and the “DSF ΔTM (°C)” value ([8]; 250 µM) was 3.7 ± 0.0 °C.
In the case of `CCn1c2ccc(CNC)cc2c2ccc(-c3cccs3)cc21` [PK9318], the “preferential viability reduction” value [3] is reported as “preferential viability reduction in p53-Y220C cells”, the cell viability ([5]; 15 μM, 72 h, HUH-7) is reported as “complete viability loss” and the “concentration inducing viability loss” value ([5]; 72 h, HUH-7) is reported as at least 3.75 mM. For the same compound, the “p53-Y220C-dependent cell viability reduction” value ([5]; 72 h) was “p53-Y220C-dependent cell viability reduction was observed; also recorded: Y220C-mutant-specific viability reduction”, the viability at 7.5 µM ([5]; Homo sapiens, Huh-7, 72 h, read-out: cell viability) was 58% and the viability at 72 h, 7.5 µM [6] was 88%. For the same compound, the viability at 72 h, 15 µM [6] was 40%, the “DSF ΔTM (°C)” value ([8]; 250 µM) was 3.6 ± 0.2 °C and the “lowering of initial aggregation rate versus no compound” value ([7]; 30 μM compound, 1:10 protein–ligand ratio) was “approximately sixfold lower initial aggregation rate”.
For `CCn1c2ccc(CNC)cc2c2ccc(-c3ccc(C)s3)cc21` [PK9327], the “slowing of initial rate of Y220C aggregation relative to PK9318” value [7] was “by a factor of two”.
For `CCn1c2ccc(CNC)cc2c2ccc(Br)cc21` [PK9284], the “affinity increase compared with PK083” value [2] was “ca. tenfold”, the Kd [2, 10] was 14.2 ± 2 µM and the “DSF ΔTM (°C)” value [8] was 3.0 ± 0.1 °C.
`CCOc1ccc2c3cc(CNC)ccc3n(CC)c2c1` [PK9295] showed a Kd [2] of 62 ± 6.5 µM.
For `CCn1c2ccc(CNC)cc2c2ccc(-c3cc(C)c(C)s3)cc21` [PK9329], the effect on viability ([5]; 0.6 to 15 μM, 72 h, HUH-7) was “did not have a significant effect on the viability”, the “p53-Y220C-dependent cell viability reduction” value ([5]; 72 h) was “did not show any p53-Y220C-dependent viability reduction” and the effect on viability [9] was “did not have a significant effect on the viability”.
